Assay results from ChEMBL document CHEMBL5316332 (J Med Chem, 2023).
pIC50, pKi: −log10 of the molar value. Active and inactive are the calls of the source. The calls are words filed in the database; no cut-off is given here.

What was measured:
[1] = target: T1, Bone morphogenetic protein receptor type-2 (Homo sapiens, UniProt Q13873); assay: Inhibition of recombinant C-terminal 6His-tagged human BMPR2 (188 to 517 residues) expressed in Escherichia coli Rosetta assessed as apparent inhibition constant using ATP as substrate incubated for 30 mins by Morrison plot analysis; conditions: read-out: Ki(app)
T1 sequence (Q13873 whole entry): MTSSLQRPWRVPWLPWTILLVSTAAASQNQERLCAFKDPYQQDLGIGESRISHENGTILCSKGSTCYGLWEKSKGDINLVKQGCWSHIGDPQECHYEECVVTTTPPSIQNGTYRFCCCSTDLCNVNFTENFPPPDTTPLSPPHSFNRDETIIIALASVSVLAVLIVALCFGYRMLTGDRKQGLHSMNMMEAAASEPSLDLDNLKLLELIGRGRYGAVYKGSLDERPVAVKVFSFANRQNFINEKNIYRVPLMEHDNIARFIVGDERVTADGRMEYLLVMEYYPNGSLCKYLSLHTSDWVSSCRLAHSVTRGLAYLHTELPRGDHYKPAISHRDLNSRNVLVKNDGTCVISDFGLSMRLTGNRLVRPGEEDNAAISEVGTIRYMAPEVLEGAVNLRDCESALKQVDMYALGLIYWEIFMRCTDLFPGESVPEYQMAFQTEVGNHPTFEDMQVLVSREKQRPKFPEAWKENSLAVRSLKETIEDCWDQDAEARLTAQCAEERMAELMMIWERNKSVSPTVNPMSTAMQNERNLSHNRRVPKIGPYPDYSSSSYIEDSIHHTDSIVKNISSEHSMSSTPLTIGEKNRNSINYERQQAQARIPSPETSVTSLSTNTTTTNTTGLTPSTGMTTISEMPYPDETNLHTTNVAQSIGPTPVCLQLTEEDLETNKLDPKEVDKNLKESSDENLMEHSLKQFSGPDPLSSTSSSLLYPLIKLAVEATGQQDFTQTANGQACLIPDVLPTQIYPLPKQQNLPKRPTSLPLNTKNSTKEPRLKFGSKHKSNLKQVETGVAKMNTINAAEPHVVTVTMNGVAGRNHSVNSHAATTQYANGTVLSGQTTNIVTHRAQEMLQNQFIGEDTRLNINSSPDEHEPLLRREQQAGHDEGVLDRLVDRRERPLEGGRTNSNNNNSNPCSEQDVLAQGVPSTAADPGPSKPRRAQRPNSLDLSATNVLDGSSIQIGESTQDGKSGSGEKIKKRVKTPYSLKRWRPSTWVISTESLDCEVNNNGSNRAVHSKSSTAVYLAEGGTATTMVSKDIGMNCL
How it was run: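 Purified His-tagged BMPR2 kinase domain with no peptide substrate (intrinsic ATPase). 10 μM ATP, 0.02% Tween-20, kinase buffer, 50 μL, enzyme level optimized for initial-velocity conditions. 30 min at 30 °C. Leftover ATP read by Kinase-Glo luminescence, with no-kinase controls. Kiapp from a modified Morrison equation fitted to normalized fractional activity, assuming no specific inhibition mode.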

[2] = target: T1, Bone morphogenetic protein receptor type-2; assay: Inhibition of recombinant C-terminal 6His-tagged human BMPR2 (188 to 517 residues) expressed in Escherichia coli Rosetta by LanthaScreen TR-FRET assay
How it was run: (§1)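 Outsourced SelectScreen profiling using a LanthaScreen TR-FRET binding format, in which a tight-binding tracer is displaced from the kinase.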

[3] = target: T2, Activin receptor type-1 (Homo sapiens, UniProt Q04771); assay: Inhibition of ACVR1 (unknown origin) by LanthaScreen TR-FRET assay; how it was run: as §1
T2 sequence (Q04771 whole entry): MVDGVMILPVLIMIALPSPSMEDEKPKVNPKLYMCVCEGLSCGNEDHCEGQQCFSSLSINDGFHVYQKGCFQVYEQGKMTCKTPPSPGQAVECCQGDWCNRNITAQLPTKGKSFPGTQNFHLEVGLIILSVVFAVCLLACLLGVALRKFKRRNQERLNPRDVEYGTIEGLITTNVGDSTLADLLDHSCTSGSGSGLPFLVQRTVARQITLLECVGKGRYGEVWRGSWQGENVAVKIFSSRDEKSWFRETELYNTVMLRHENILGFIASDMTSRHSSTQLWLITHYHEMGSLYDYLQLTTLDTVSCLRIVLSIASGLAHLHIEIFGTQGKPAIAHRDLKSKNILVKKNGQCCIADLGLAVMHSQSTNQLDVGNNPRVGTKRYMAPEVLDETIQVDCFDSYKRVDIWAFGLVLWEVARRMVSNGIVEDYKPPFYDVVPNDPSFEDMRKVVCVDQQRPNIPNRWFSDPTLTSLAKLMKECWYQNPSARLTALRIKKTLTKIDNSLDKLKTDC

[4] = target: T3, Activin receptor type-1B (Homo sapiens) (UniProt P36896); assay: Inhibition of ACVR1B (unknown origin) by Z'-LYTE assay
T3 sequence (whole entry): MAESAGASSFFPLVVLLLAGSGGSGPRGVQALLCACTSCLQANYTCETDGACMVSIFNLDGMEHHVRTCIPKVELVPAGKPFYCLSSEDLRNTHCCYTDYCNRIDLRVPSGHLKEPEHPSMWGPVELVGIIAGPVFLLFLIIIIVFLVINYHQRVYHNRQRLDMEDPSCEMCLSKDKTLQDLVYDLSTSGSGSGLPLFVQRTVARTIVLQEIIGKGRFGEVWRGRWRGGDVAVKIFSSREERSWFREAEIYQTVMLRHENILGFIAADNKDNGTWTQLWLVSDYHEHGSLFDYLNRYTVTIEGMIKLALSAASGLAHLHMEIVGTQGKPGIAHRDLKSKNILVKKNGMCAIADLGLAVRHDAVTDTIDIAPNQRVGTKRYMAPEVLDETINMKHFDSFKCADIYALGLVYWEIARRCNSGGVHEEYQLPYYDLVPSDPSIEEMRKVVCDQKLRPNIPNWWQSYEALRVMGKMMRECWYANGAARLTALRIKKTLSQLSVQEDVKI
How it was run: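 Outsourced SelectScreen profiling by Z'-LYTE, a fluorescence coupled-enzyme kinase activity assay based on protease sensitivity of nonphosphorylated versus phosphorylated peptide.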

[5] = target: TGF-beta receptor type-2 (Homo sapiens, UniProt P37173); assay: Inhibition of TGFBR2 (unknown origin) by LanthaScreen TR-FRET assay; how it was run: as §1
Sequence of TGF-beta receptor type-2 (P37173 whole entry): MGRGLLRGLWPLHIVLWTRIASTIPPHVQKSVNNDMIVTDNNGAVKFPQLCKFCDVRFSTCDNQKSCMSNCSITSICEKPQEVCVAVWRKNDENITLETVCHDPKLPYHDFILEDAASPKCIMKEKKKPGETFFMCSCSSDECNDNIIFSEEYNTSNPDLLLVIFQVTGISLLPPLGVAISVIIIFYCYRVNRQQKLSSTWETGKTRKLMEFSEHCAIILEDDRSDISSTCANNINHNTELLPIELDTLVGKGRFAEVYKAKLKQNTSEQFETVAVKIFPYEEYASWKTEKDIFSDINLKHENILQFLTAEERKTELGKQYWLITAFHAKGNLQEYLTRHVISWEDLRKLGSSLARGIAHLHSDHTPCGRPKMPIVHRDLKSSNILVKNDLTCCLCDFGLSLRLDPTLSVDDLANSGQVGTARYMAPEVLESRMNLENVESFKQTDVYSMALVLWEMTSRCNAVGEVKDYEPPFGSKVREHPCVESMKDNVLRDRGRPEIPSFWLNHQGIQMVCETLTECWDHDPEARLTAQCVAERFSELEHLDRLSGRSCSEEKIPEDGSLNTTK

[6] = target: Activin receptor type-2B (Homo sapiens, UniProt Q13705); assay: Inhibition of ACVR2B (unknown origin) by LanthaScreen TR-FRET assay; how it was run: as §1
Sequence of Activin receptor type-2B (Q13705 whole entry): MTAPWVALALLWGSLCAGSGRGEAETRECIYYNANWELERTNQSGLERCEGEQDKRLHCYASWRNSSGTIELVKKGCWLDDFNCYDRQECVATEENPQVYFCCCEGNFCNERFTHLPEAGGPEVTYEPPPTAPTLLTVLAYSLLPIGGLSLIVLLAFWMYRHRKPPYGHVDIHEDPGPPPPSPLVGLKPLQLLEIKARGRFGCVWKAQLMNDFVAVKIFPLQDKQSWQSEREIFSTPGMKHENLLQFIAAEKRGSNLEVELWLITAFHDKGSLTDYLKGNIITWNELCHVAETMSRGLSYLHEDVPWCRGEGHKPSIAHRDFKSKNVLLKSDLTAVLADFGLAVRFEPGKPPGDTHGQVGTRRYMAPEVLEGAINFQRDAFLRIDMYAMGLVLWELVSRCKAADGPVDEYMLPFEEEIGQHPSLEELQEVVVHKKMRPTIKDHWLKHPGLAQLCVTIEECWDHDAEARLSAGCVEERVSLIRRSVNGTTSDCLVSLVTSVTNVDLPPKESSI

[7] = Metabolic stability in mouse liver microsomes assessed as half life at 2 uM and mesured upto 60 mins in presence of NADPH by UHPLC-MS analysis; type: ADME, Microsome; conditions: microsomes, 1 h, 2 µM
[8] = Metabolic stability in human liver microsomes assessed as half life at 2 uM and mesured upto 60 mins in presence of NADPH by UHPLC-MS analysis; type: ADME, Microsome; conditions: microsomes, 1 h, 2 µM
[9] = Inhibition of BMP signalling pathway in BMP2-stimulated human HEK293T cells expressing BRE and luciferase reporter assessed as inhibition of luciferase transactivation by measuring BRE-reporter activity preincubated for 30 mins followed by BMP2 stimulation and measured after 6 hrs by Bright-GLO mediated luciferase assay; type: cell-based; conditions: HEK-293T
How it was run: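 293T cells stably carrying a BMP-responsive-element luciferase reporter, 2 × 10^4 per well, attached overnight in phenol-red-free DMEM with 2 mM glycine and 2% heat-inactivated FBS. Pretreated 30 min with inhibitor, then 5 ng/mL BMP2 for 6 h. Bright-Glo luminescence read; IC50 by nonlinear regression.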

SMILES | pKi [1] | pIC50 [2] | pIC50 [3] | inhibition [4] | inhibition [5] | inhibition [6] | t1/2 [7] | t1/2 [8] | pIC50 [9]
NC(=O)c1cccc(CNC(=O)c2ccc3nc(-c4ccc5cnccc5c4)n(C4CCCC4)c3c2)c1 | 8.10 | 8.92 | 6.91 | inactive | inactive | inactive | 45 min | 80 min | 5.21
CNC(=O)[C@@H]1CC[C@@H](n2c(-c3ccc4cnccc4c3)nc3ccc(C(=O)NCc4cccc(C(N)=O)c4)cc32)C1 | 8.21 | 8.74 | 6.60 | inactive | inactive | inactive | – | – | 4.62
CNC(=O)CCc1ccc(C(=O)NCc2cccc(N3CCN(c4nc(Nc5cccc(S(N)(=O)=O)c5)ncc4OC)CC3)c2)cc1 | 7.69 | 8.80 | < 6.00 | inactive | inactive | inactive | 7 min | 22 min | 5.31
COc1cnc(Nc2cccc(S(N)(=O)=O)c2)nc1N1CCN(c2ccccc2)C(=O)C1 | 8.15 | 8.55 | – | inactive | inactive | inactive | 40 min | 305 min | 5.16
